Laboratory results taken from ChEMBL document CHEMBL5653631, “A Potent and Selective ULK1 Inhibitor Suppresses Autophagy and Sensitizes Cancer Cells to Nutrient Stress” (iScience, 2018).

Columns and labels:
[1] = biological target: Mitogen-activated protein kinase kinase kinase 10 (Homo sapiens) (UniProt Q02779); assay: Inhibition of human recombinant MLK2 at 500 nM related to control ULK1
[2] = biological target: [Pyruvate dehydrogenase (acetyl-transferring)] kinase isozyme 4, mitochondrial (Homo sapiens) (UniProt Q16654); assay: Inhibition of human recombinant PDHK4 at 500 nM in presence of ATP by radiometric assay relative to control
[3] = biological target: Macrophage-stimulating protein receptor (Homo sapiens) (UniProt Q04912); assay: Inhibition of human recombinant RON at 500 nM in presence of ATP by radiometric assay relative to control
[4] = biological target: 5'-AMP-activated protein kinase catalytic subunit alpha-2 (Homo sapiens) (UniProt P54646); assay: Inhibition of human recombinant AMPKa2 at 500 nM in presence of ATP by radiometric assay relative to control
Summary of the method: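 Panel of 327 recombinant human kinases, each assayed in vitro by radiometric activity assay in duplicate at a single inhibitor concentration per compound, chosen with reference to its ULK1 inhibition. Activity remaining was expressed as percent of vehicle control, and percent inhibition was calculated as 100 minus percent activity remaining.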

[5] = biological target: Cyclin-dependent kinase 4 (Homo sapiens) (UniProt P11802); assay: Inhibition of human recombinant CDK4 at 15 nM in presence of ATP by radiometric assay relative to control
[6] = biological target: Casein kinase I isoform gamma-2 (Homo sapiens) (UniProt P78368); assay: Inhibition of human recombinant CK1g2 at 15 nM in presence of ATP by radiometric assay relative to control
[7] = biological target: T1, Aurora kinase C (Homo sapiens) (UniProt Q9UQB9); assay: Inhibition of human recombinant AurC at 15 nM in presence of ATP by radiometric assay relative to control
T1 sequence (whole entry): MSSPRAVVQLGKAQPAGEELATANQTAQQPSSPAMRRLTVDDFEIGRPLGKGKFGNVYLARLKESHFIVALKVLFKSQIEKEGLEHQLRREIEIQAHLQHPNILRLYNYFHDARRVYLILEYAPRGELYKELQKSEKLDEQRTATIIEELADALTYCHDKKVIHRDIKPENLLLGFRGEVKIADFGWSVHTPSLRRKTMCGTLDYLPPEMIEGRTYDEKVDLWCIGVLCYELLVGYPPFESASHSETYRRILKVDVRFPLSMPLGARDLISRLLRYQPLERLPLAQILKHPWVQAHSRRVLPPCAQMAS
Summary of the method: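 Part of a radiometric in vitro activity panel of 327 recombinant human kinases. Each kinase was tested in duplicate at one inhibitor concentration. Activity remaining was expressed as a percentage of the vehicle control, and percent inhibition was taken as 100 minus that value.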

[8] = biological target: Insulin-like growth factor 1 receptor (Homo sapiens) (UniProt P08069); assay: Inhibition of human recombinant IGF1R at 15 nM in presence of ATP by radiometric assay relative to control
[9] = biological target: MAP kinase-activated protein kinase 3 (Homo sapiens) (UniProt Q16644); assay: Inhibition of human recombinant MAPKAPK3 at 15 nM in presence of ATP by radiometric assay relative to control
[10] = biological target: Serine/threonine-protein kinase pim-2 (Homo sapiens) (UniProt Q9P1W9); assay: Inhibition of human recombinant PIM2 at 40 nM in presence of ATP by radiometric assay relative to control
[11] = biological target: MAP kinase-interacting serine/threonine-protein kinase 2 (Homo sapiens, UniProt Q9HBH9); assay: Inhibition of human recombinant MNK2
[12] = biological target: Death-associated protein kinase 1 (Homo sapiens) (UniProt P53355); assay: Inhibition of human recombinant DAPK1 at 40 nM in presence of ATP by radiometric assay relative to control
[13] = biological target: T2, SNF-related serine/threonine-protein kinase (Homo sapiens) (UniProt Q9NRH2); assay: Inhibition of human recombinant SNRK at 40 nM related to control ULK1
T2 sequence (whole entry): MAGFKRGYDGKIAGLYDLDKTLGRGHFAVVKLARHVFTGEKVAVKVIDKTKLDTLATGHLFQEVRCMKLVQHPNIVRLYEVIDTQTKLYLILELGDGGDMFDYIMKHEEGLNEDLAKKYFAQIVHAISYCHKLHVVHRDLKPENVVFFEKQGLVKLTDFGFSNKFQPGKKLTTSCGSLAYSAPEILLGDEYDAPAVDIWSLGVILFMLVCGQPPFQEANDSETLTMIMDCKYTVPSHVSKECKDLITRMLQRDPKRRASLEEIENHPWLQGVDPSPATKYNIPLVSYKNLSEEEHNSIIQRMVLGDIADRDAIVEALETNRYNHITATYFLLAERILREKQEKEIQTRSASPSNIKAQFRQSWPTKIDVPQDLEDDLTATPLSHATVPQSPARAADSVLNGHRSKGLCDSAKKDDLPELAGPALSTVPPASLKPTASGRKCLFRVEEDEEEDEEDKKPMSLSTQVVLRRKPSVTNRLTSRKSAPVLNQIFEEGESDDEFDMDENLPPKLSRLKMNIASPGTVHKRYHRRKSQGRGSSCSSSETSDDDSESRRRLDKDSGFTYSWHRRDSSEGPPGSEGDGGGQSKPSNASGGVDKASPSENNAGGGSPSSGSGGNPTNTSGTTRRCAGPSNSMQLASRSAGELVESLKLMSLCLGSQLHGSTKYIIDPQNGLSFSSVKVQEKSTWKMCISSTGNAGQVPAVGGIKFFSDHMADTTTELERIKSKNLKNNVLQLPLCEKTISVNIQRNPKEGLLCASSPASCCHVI

[14] = biological target: Serine/threonine-protein kinase/endoribonuclease IRE1 (Homo sapiens) (UniProt O75460); assay: Inhibition of human recombinant IRE1 at 40 nM related to control ULK1
[15] = biological target: Fibroblast growth factor receptor 2 (Homo sapiens) (UniProt P21802); assay: Inhibition of human recombinant FGFR2 at 40 nM related to control ULK1

Chain of Insulin-like growth factor 1 receptor (Homo sapiens) (P08069 31-736 limits assumed): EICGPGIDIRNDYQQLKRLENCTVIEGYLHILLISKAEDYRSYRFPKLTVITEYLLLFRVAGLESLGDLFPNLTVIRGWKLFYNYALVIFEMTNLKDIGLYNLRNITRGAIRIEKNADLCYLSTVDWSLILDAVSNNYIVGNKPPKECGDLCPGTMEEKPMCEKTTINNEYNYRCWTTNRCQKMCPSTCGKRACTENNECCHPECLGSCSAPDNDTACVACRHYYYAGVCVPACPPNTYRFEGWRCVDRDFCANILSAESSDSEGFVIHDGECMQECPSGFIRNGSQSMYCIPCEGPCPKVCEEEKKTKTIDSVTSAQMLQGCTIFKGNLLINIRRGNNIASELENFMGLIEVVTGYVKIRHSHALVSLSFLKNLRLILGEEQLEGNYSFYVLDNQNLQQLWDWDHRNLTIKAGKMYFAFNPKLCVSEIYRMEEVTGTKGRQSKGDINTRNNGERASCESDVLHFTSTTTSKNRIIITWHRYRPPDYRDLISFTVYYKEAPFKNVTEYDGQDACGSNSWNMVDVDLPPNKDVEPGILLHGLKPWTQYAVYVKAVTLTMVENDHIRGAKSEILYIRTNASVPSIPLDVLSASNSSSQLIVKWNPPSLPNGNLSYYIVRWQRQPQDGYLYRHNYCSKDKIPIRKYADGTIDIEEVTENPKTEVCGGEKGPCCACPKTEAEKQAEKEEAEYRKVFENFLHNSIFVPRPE
Chain of Insulin-like growth factor 1 receptor (Homo sapiens) (P08069 741-1367 limits assumed): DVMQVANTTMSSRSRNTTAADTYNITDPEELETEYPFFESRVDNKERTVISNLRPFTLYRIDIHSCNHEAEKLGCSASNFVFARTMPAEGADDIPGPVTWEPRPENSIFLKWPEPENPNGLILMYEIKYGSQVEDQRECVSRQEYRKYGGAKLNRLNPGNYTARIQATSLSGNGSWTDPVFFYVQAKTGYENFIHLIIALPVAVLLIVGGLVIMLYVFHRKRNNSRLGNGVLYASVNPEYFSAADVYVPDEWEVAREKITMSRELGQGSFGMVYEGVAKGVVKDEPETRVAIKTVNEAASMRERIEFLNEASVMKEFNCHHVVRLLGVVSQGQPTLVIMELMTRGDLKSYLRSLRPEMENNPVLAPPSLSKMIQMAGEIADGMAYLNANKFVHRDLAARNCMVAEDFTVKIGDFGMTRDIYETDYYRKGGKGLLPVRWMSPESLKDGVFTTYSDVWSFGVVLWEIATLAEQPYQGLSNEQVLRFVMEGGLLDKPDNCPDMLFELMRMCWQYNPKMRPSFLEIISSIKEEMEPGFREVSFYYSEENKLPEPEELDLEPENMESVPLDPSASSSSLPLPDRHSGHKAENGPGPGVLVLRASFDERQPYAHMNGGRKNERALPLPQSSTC
Chain of [Pyruvate dehydrogenase (acetyl-transferring)] kinase isozyme 4, mitochondrial (Homo sapiens) (Q16654 whole entry, looked up): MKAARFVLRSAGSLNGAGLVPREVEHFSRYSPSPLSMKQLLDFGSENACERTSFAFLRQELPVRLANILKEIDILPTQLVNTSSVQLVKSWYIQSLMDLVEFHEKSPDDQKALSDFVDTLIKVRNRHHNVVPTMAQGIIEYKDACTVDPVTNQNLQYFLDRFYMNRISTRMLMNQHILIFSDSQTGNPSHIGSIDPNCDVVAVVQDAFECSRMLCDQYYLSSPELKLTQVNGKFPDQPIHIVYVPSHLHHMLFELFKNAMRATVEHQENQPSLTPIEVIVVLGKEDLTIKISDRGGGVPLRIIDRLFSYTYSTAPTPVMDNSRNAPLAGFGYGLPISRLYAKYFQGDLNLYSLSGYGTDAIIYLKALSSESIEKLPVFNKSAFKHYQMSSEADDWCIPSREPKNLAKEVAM
Chain of Serine/threonine-protein kinase/endoribonuclease IRE1 (Homo sapiens) (O75460 19-977 limits assumed): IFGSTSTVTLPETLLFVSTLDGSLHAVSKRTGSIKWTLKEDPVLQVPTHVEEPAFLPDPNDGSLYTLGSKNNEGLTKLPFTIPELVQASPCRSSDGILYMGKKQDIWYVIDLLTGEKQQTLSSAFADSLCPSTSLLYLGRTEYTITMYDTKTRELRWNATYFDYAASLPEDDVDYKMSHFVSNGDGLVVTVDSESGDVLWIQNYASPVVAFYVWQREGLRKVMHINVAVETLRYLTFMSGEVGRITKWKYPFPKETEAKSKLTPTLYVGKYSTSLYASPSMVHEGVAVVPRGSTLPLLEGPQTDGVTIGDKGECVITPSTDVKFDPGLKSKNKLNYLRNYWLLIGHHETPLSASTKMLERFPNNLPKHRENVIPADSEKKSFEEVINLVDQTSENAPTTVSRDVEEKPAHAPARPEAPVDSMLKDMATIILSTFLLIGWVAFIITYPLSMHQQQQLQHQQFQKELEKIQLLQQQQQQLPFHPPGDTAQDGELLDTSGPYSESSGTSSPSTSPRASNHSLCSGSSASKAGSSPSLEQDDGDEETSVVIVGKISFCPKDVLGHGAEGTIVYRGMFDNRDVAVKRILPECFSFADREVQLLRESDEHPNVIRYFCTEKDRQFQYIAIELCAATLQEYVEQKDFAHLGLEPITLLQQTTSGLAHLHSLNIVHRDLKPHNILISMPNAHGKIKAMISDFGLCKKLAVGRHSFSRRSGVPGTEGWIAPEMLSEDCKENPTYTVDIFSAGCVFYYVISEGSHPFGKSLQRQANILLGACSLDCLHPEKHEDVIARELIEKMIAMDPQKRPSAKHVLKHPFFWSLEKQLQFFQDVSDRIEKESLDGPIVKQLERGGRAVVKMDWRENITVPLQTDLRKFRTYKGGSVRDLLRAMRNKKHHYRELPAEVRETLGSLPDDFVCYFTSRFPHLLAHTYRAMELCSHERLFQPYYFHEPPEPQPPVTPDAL
Chain of MAP kinase-activated protein kinase 3 (Homo sapiens) (Q16644 whole entry, looked up): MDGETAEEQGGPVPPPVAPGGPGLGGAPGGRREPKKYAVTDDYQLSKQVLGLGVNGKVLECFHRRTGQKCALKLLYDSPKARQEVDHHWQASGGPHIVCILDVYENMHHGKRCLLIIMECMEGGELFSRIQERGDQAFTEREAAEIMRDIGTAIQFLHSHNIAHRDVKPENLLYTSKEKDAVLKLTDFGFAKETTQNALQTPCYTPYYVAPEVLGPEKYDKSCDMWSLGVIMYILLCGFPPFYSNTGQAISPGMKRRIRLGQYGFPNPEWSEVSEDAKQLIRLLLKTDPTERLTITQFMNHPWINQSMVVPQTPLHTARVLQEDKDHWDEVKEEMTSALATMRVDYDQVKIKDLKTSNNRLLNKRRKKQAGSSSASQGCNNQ
Chain of Macrophage-stimulating protein receptor (Homo sapiens) (Q04912 25-304 limits assumed): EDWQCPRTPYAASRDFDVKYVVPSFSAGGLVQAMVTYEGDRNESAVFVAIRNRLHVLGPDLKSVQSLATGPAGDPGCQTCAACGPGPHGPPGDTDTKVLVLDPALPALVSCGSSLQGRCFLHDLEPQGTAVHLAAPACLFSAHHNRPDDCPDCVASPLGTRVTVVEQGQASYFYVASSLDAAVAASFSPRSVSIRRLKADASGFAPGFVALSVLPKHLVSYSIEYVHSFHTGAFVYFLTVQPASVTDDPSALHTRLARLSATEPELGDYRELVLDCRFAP
Chain of Macrophage-stimulating protein receptor (Homo sapiens) (Q04912 310-1400 limits assumed): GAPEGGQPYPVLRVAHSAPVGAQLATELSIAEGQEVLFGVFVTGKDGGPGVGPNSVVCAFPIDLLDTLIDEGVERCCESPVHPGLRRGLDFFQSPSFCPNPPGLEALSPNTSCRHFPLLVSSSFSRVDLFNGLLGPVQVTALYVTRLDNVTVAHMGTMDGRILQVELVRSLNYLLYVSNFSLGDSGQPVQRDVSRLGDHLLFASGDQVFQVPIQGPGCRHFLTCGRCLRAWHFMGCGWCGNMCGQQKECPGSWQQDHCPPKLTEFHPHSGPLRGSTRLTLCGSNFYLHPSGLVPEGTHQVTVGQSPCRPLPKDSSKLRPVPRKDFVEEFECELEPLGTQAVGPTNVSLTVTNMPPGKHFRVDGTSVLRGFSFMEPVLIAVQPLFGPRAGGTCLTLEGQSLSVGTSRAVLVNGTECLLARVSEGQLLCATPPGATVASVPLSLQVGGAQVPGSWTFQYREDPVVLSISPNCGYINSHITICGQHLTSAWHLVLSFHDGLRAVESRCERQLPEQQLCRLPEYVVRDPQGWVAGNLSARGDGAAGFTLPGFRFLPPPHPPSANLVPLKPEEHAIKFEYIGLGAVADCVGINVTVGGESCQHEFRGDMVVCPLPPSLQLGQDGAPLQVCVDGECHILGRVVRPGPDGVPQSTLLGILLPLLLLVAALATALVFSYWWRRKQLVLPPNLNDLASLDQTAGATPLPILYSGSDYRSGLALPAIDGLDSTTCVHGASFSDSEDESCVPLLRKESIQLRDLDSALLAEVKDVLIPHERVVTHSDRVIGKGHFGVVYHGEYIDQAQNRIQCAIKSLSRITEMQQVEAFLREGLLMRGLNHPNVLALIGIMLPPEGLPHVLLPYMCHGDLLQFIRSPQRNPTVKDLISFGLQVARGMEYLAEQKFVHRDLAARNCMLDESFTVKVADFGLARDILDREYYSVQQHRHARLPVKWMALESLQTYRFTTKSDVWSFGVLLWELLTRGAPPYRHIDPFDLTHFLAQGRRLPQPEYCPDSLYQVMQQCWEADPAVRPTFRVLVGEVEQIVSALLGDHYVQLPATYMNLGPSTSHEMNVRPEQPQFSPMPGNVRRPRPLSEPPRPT
Chain of Cyclin-dependent kinase 4 (Homo sapiens) (P11802 whole entry, canonical isoform): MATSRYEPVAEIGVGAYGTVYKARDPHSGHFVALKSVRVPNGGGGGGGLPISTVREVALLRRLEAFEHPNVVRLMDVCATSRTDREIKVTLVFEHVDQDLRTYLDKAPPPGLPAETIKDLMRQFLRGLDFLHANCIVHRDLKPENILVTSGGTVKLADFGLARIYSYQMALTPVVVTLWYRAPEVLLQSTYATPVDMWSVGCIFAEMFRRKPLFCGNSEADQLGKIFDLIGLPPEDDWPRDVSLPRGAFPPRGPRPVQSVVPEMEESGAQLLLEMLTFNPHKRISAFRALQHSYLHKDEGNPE

Q: `CNC(=O)c1ccccc1Oc1nc(Nc2cc(OC)c(OC)c(OC)c2)ncc1Br` was tested. Which fold change (FC) [1] did it give?
A: 0.95

Q: What about the inhibition [2] of the same compound?
A: 5%

Q: And the inhibition [3]?
A: 1%

Q: And the inhibition [4]?
A: 57%

Q: Which inhibition [5] does the source give for `CC(C)[C@H](NC(=O)c1cc(-c2cnn3cc(-c4ccc(OCCN5CCCCC5)cc4)cnc23)cs1)C(F)(F)F` here?
A: 11%

Q: What about the inhibition [6] of the same compound?
A: 0%

Q: And the inhibition [7]?
A: 8%

Q: What about the inhibition [8] of the same compound?
A: 0%

Q: What about the inhibition [9] of the same compound?
A: 0%

Q: Which inhibition [10] does the source give for `O=C(N[C@@H](C1CC1)C(F)(F)F)c1cc(-c2cnn3cc(-c4ccc(F)cc4)cnc23)cs1` here?
A: 3%

Q: And the IC50 [11]?
A: 22 nM

Q: And the inhibition [12]?
A: 0%

Q: What about the fold change (FC) [13] of the same compound?
A: 0

Q: And the fold change (FC) [14]?
A: 0

Q: And the fold change (FC) [15]?
A: 0
